Peptide text beside a SMILES is read from it.
Tests used:
[1] = target: T1, RAC-alpha serine/threonine-protein kinase (Homo sapiens, UniProt P31749); experiment: Inhibition of PKB by radioactive kinase assay
Outline: (§1)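 PKB/Akt enzyme HisAPHPKBEEEFlag, partly purified in one step on Ni-NTA agarose. The radioactive kinase reaction contains 50 mM Hepes pH 7.4, 0.1 mM EGTA, 0.1% 2-mercaptoethanol, 10 mM magnesium acetate, 3 uM RPRTSSF peptide substrate, 10 uM [γ32P]ATP and 0.005 units enzyme. Inhibition is given as percent reduction of activity against a no-inhibitor control. IC50 values, with 95% confidence ranges, come from curve fitting.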

[2] = target: T1, RAC-alpha serine/threonine-protein kinase; experiment: Inhibition of PKB at 50 uM by radioactive kinase assay relative to control; outline: as §1
[3] = target: T1, RAC-alpha serine/threonine-protein kinase; experiment: Inhibition of PKB at 5 uM by radioactive kinase assay relative to control; outline: as §1
[4] = target: T1, RAC-alpha serine/threonine-protein kinase; experiment: Inhibition of PKB at 20 uM by radioactive kinase assay relative to control; outline: as §1
[5] = Stability in presence of trypsin and chymotrypsin assessed as peptide degradation at 1 mM after 2 hrs by HPLC; type: ADME; settings: isolated protein, 1000 µM
Outline: (§2)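 Peptide at 1 mM in 200 mM NH4HCO3, pH 8, is mixed with porcine pancreatic trypsin plus chymotrypsin (2.5 mg/ml solution) and incubated at 37 °C. Samples are taken every 30 min and quenched with 2% TFA/30% acetonitrile in water. Degradation is followed by HPLC and MALDI-TOF MS.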

[6] = target: T1, RAC-alpha serine/threonine-protein kinase; experiment: Inhibition of PKB at 100 uM by radioactive kinase assay relative to control; outline: as §1
[7] = Stability in presence of trypsin and chymotrypsin assessed as peptide degradation at 1 mM after 30 mins by HPLC; type: ADME; settings: read-out: Activity; outline: as §2
[8] = Stability in presence of trypsin and chymotrypsin assessed as peptide degradation at 1 mM within 90 mins by HPLC; type: ADME; settings: isolated protein, 1.5 h, 1000 µM; outline: as §2
[9] = Stability in presence of trypsin and chymotrypsin assessed as peptide degradation at 1 mM within 30 mins by HPLC; type: ADME; settings: isolated protein, 0.5 h, 1000 µM; outline: as §2

T1 sequence (P31749 whole entry): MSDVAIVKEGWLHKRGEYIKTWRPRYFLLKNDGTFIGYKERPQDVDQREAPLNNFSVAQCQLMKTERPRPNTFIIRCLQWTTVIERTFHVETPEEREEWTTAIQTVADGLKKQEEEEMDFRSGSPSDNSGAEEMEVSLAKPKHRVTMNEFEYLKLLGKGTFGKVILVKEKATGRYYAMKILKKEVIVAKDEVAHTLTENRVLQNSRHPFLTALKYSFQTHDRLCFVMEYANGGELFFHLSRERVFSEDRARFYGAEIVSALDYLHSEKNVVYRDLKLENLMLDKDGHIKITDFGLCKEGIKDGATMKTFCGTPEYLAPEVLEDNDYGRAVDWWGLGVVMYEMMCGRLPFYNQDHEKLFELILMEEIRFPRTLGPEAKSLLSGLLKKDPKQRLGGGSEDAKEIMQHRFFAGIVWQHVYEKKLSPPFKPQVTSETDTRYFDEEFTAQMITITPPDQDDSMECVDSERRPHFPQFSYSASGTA

Row | IC50 [1] | inhibition [3] | inhibition [4] | also measured | Structure (SMILES)
1 | 840 nM |  |  |  | CCC[C@H](NC(=O)[C@H](CCCN=C(N)N)NC(=O)[C@@H]1CCCN1C(=O)[C@H](CCCN=C(N)N)NC(=O)[C@@H](N)CCCN=C(N)N)C(=O)N[C@@H](Cc1ccc(O)cc1)C(=O)N[C@@H](CN)C(=O)N[C@@H](CCC(C)C)C(N)=O
2 | 400 nM |  |  |  | CCC[C@H](NC(=O)[C@H](CCCN=C(N)N)NC(=O)[C@@H]1CCCN1C(=O)[C@@H](N)CCCN=C(N)N)C(=O)N[C@@H](Cc1ccc(O)cc1)C(=O)N[C@H](CS)C(=O)N[C@@H](CCC(C)C)C(N)=O
3 |  | 95% |  | inhibition [2]: 95% | CCC[C@H](NC(=O)[C@H](CCCNC(=N)N)NC(=O)[C@@H]1CCCN1C(=O)[C@@H](N)CCCNC(=N)N)C(=O)N[C@@H](Cc1ccc(O)cc1)C(=O)N[C@H](CS)C(=O)N[C@@H](CCC(C)C)C(N)=O
4 |  | 73% | 92% |  | CCC[C@H](NC(=O)[C@H](CCCNC(=N)N)NC(=O)[C@@H]1CCCN1C(=O)[C@H](CCCNC(=N)N)NC(=O)[C@@H](N)CCCCN)C(=O)N[C@@H](Cc1ccc(O)cc1)C(=O)N[C@@H](CN)C(=O)N[C@@H](CCC(C)C)C(N)=O
5 |  | 88% | 96% |  | CCC[C@H](NC(=O)[C@H](CCCNC(=N)N)NC(=O)[C@@H]1CCCN1C(=O)[C@H](CCCNC(=N)N)NC(=O)[C@@H](N)CCCNC(=N)N)C(=O)N[C@@H](Cc1ccc(O)cc1)C(=O)N[C@@H](CN)C(=O)N[C@@H](CCC(C)C)C(N)=O
6 |  |  | 3% |  | CCC[C@H](NC(=O)[C@H](CCCNC(=N)N)NC(=O)[C@@H]1CCCN1C(=O)[C@H](CCCNC(=N)N)NC(=O)[C@H](N)CCCCN)C(=O)N[C@@H](Cc1ccc(O)cc1)C(=O)N[C@@H](CN)C(=O)N[C@@H](CCC(C)C)C(N)=O
7 |  |  | 69% |  | CCC[C@H](NC(=O)[C@H](CCCNC(=N)N)NC(=O)[C@@H]1CCCN1C(=O)[C@H](CCCNC(=N)N)NC(=O)[C@H](N)CCCNC(=N)N)C(=O)N[C@@H](Cc1ccc(O)cc1)C(=O)N[C@@H](CN)C(=O)N[C@@H](CCC(C)C)C(=O)O
8 |  |  | 40% |  | CCC[C@H](NC(=O)[C@H](CCCNC(=N)N)NC(=O)[C@@H]1CCCN1C(=O)[C@H](CCCNC(=N)N)NC(=O)[C@H](N)CCCNC(=N)N)C(=O)N[C@@H](Cc1ccc(O)cc1)C(=O)N[C@@H](CN)C(=O)N[C@@H](CCC(C)C)C(N)=O
9 | 940 nM | 87% | 96% | inhibition [2]: 99%; Stability [5]: Unstable; inhibition [6]: 99%; metabolised at 0.5 h, 1000 µM [7]: 40% | CCC[C@H](NC(=O)[C@H](CCCNC(=N)N)NC(=O)[C@@H]1CCCN1C(=O)[C@@H](N)CCCNC(=N)N)C(=O)N[C@@H](Cc1ccc(O)cc1)C(=O)N[C@@H](CN)C(=O)N[C@@H](CCC(C)C)C(N)=O (HELM PEPTIDE1{R.P.R.[Nva].Y.[NC[C@H](N[*:1])C(=O)[*:2]].[CC(C)CC[C@H](N[*:1])C(=O)[*:2]].[am]}$$$$V2.0)
10 | 2030 nM | 77% |  | Stability [8]: Unstable; Stability [9]: Unstable; inhibition [6]: 95% | CCC[C@H](NC(=O)[C@H](CCCNC(=N)N)NC(=O)[C@H](C)N(C)C(=O)[C@@H](N)CCCNC(=N)N)C(=O)N[C@@H](Cc1ccc(O)cc1)C(=O)N[C@@H](CN)C(=O)N[C@@H](CCC(C)C)C(N)=O (HELM PEPTIDE1{R.[meA].R.[Nva].Y.[NC[C@H](N[*:1])C(=O)[*:2]].[CC(C)CC[C@H](N[*:1])C(=O)[*:2]].[am]}$$$$V2.0)
11 |  |  | 46% |  | CCC[C@H](NC(=O)[C@H](CCCNC(=N)N)NC(=O)[C@@H]1CCCN1C(=O)[C@H](CCCNC(=N)N)NC(=O)[C@H](CCCCN)NC(C)=O)C(=O)N[C@@H](Cc1ccc(O)cc1)C(=O)N[C@@H](CN)C(=O)N[C@@H](CCC(C)C)C(=O)O (HELM PEPTIDE1{[ac].K.R.P.R.[Nva].Y.[NC[C@H](N[*:1])C(=O)[*:2]].[CC(C)CC[C@H](N[*:1])C(=O)O]}$$$$V2.0)
12 |  | 61% | 85% |  | CCC[C@H](NC(=O)[C@H](CCCNC(=N)N)NC(=O)[C@@H]1CCCN1C(=O)[C@H](CCCNC(=N)N)NC(=O)[C@H](CCCCN)NC(C)=O)C(=O)N[C@@H](Cc1ccc(O)cc1)C(=O)N[C@@H](CN)C(=O)N[C@@H](CCC(C)C)C(N)=O (HELM PEPTIDE1{[ac].K.R.P.R.[Nva].Y.[NC[C@H](N[*:1])C(=O)[*:2]].[CC(C)CC[C@H](N[*:1])C(=O)[*:2]].[am]}$$$$V2.0)
13 | 1170 nM |  |  |  | CCC[C@H](NC(=O)[C@H](CCCN=C(N)N)NC(=O)[C@@H]1CCCN1C(=O)[C@H](CCCN=C(N)N)NC(=O)[C@H](CCCN=C(N)N)NC(C)=O)C(=O)N[C@@H](Cc1ccc(O)cc1)C(=O)N[C@@H](CN)C(=O)N[C@@H](CCC(C)C)C(N)=O (HELM PEPTIDE1{[ac].R.R.P.R.[Nva].Y.[NC[C@H](N[*:1])C(=O)[*:2]].[CC(C)CC[C@H](N[*:1])C(=O)[*:2]].[am]}$$$$V2.0)
14 |  | 83% | 94% |  | CCC[C@H](NC(=O)[C@H](CCCNC(=N)N)NC(=O)[C@@H]1CCCN1C(=O)[C@H](CCCNC(=N)N)NC(=O)[C@H](CCCNC(=N)N)NC(C)=O)C(=O)N[C@@H](Cc1ccc(O)cc1)C(=O)N[C@@H](CN)C(=O)N[C@@H](CCC(C)C)C(N)=O (HELM PEPTIDE1{[ac].R.R.P.R.[Nva].Y.[NC[C@H](N[*:1])C(=O)[*:2]].[CC(C)CC[C@H](N[*:1])C(=O)[*:2]].[am]}$$$$V2.0)
15 | 920 nM | 85% |  | inhibition [6]: 97% | CCC[C@H](NC(=O)[C@H](CCCNC(=N)N)NC(=O)[C@@H]1CCCN1C(=O)[C@H](CCCNC(=N)N)NC)C(=O)N[C@@H](Cc1ccc(O)cc1)C(=O)N[C@@H](CN)C(=O)N[C@@H](CCC(C)C)C(N)=O (HELM PEPTIDE1{[meR].P.R.[Nva].Y.[NC[C@H](N[*:1])C(=O)[*:2]].[CC(C)CC[C@H](N[*:1])C(=O)[*:2]].[am]}$$$$V2.0)

Source: ChEMBL document CHEMBL1156226, “Synthesis and structure-activity relationship studies of peptidomimetic PKB/Akt inhibitors: the significance of backbone interactions” (Bioorg Med Chem, 2010)
